Data taken from ChEMBL document CHEMBL1133588 (J Med Chem, 2000).
pKi: −log10 of the molar value.

Tests used:
Format in all cases: tissue-based
[1] = target: Sodium-dependent dopamine transporter (Rattus norvegicus, UniProt P23977); experiment: Displacement of [3H]WIN-35428 from the dopamine transporter in rat caudate putamen
How it was run: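 Male Sprague-Dawley rat caudate putamen, fresh washed membranes in Krebs-HEPES pH 7.4, 0.5% w/v. Filtration on BSA-soaked GF/B filters. Three experiments in triplicate; Ki from nonlinear least-squares fitting of pooled replicates.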

[2] = target: T1, Muscarinic acetylcholine receptor M1 (Rattus norvegicus, UniProt P08482); experiment: Binding affinity at Muscarinic acetylcholine receptor M1 in Rat brain homogenate by [3H]pirenzepine displacement.
T1 sequence (P08482 whole entry): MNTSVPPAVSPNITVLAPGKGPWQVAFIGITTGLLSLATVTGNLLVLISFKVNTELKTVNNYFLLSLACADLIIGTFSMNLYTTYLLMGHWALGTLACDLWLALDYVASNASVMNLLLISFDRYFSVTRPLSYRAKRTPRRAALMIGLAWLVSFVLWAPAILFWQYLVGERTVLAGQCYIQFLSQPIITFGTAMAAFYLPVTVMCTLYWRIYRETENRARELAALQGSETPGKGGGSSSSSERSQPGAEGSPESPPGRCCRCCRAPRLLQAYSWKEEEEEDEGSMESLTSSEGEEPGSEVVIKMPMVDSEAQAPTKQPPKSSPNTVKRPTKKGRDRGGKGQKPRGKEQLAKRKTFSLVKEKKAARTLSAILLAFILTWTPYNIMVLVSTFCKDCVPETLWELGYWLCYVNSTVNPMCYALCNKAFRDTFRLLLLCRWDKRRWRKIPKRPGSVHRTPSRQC

[3] = target: T1, Muscarinic acetylcholine receptor M1; experiment: Compound is tested for displacement of [3H]pirenzepine at […] in Rat brain homogenate.
How it was run: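 Whole rat brain minus cerebellum, homogenised in 10 mM Tris-HCl/320 mM sucrose pH 7.4; 10000g pellet. Binding in 10 mM Tris-HCl with 5 mM MgCl2, […], [3H]pirenzepine 3 nM final, 1 h at 37 °C. Competitor 0.01 nM–100 µM. Filtration through PEI-soaked GF/B filters. At least three experiments in triplicate; Ki from nonlinear curve fitting.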

Sodium-dependent dopamine transporter, sequence (P23977 whole entry): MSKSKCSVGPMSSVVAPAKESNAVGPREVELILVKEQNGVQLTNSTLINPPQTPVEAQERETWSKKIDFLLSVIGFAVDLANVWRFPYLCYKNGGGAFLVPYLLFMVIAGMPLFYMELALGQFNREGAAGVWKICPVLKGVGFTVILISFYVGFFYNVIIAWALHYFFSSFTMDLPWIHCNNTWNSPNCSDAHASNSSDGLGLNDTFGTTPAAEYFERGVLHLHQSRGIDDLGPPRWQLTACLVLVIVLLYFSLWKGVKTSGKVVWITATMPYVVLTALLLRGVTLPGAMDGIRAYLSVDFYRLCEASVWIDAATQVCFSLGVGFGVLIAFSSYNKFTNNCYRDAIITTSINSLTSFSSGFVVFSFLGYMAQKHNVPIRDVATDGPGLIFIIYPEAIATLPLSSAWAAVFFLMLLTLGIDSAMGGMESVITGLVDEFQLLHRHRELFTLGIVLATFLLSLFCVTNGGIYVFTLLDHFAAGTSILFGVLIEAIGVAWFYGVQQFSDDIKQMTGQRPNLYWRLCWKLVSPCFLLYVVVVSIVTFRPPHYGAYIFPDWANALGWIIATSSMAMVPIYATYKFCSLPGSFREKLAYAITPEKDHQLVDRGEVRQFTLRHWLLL

SMILES	pKi [1]	pKi [2]	pKi [3]
Fc1ccc(C(OC2CC3CCC(C2)N3Cc2cccc3ccccc23)c2ccc(F)cc2)cc1 (stereo not given)	6.44	5.75	
O=[N+]([O-])c1ccc(-c2ccc(COCCN3C4CCC3CC(OC(c3ccc(F)cc3)c3ccc(F)cc3)C4)cc2)cc1 (stereo not given)			6.34
C=CCN1C2CCC1CC(OC(c1ccc(F)cc1)c1ccc(F)cc1)C2 (stereo not given)		6.75	
Fc1ccc(C(OC2CC3CCC(C2)N3CCCc2ccccc2)c2ccc(F)cc2)cc1 (stereo not given)			6.51
Fc1ccc(C(OC2CC3CCC(C2)N3Cc2ccc(Cl)c(Cl)c2)c2ccc(F)cc2)cc1 (stereo not given)	6.41	5.41	
NCCN1[C@@H]2CC[C@H]1C[C@@H](OC(c1ccc(F)cc1)c1ccc(F)cc1)C2	7.86	5.90	
Fc1ccc(C(OC2CC3CCC(C2)N3Cc2ccccc2)c2ccc(F)cc2)cc1 (stereo not given)			5.99
Fc1ccc(C(OC2CC3CCC(C2)N3C/C=C/c2ccccc2)c2ccc(F)cc2)cc1 (stereo not given)	7.06		6.40
Fc1ccc(CN2C3CCC2CC(OC(c2ccc(F)cc2)c2ccc(F)cc2)C3)cc1 (stereo not given)			5.81
CC(C)[C@H](N)CN1C2CCC1CC(OC(c1ccc(F)cc1)c1ccc(F)cc1)C2 (stereo not given in full)	7.53	5.40	
CC(C)[C@@H](N)CN1C2CCC1CC(OC(c1ccc(F)cc1)c1ccc(F)cc1)C2 (stereo not given in full)	7.25	5.66	
C[C@@H](CN1C2CCC1CC(OC(c1ccc(F)cc1)c1ccc(F)cc1)C2)c1ccccc1 (stereo not given in full)	6.32	6.41	
C[C@H](CN1C2CCC1CC(OC(c1ccc(F)cc1)c1ccc(F)cc1)C2)c1ccccc1 (stereo not given in full)	6.52	5.72	
CC[C@H](CN1C2CCC1CC(OC(c1ccc(F)cc1)c1ccc(F)cc1)C2)c1ccccc1 (stereo not given in full)	6.64	5.63	
Fc1ccc(CCCN2C3CCC2CC(OC(c2ccc(F)cc2)c2ccc(F)cc2)C3)cc1 (stereo not given)			6.16
Fc1ccc(C(O[C@H]2C[C@H]3CC[C@@H](C2)N3CCc2c[nH]c3ccccc23)c2ccc(F)cc2)cc1	7.35		5.48
C=CCCN1C2CCC1CC(OC(c1ccc(F)cc1)c1ccc(F)cc1)C2 (stereo not given)	7.50	6.56	
O=[N+]([O-])c1ccc(CCCCN2[C@@H]3CC[C@H]2C[C@@H](OC(c2ccc(F)cc2)c2ccc(F)cc2)C3)cc1		6.52	
Fc1ccc(C(OC2CC3CCC(C2)N3CC2CC2)c2ccc(F)cc2)cc1 (stereo not given)			6.59
Fc1ccc(C(OC2CC3CCC(C2)N3)c2ccc(F)cc2)cc1 (stereo not given)		6.69	
Nc1ccc(CCCCN2[C@@H]3CC[C@H]2C[C@@H](OC(c2ccc(F)cc2)c2ccc(F)cc2)C3)cc1		6.87	
CCCCN1C2CCC1CC(OC(c1ccc(F)cc1)c1ccc(F)cc1)C2 (stereo not given)		6.40	
CC[C@@H](CN1C2CCC1CC(OC(c1ccc(F)cc1)c1ccc(F)cc1)C2)c1ccccc1 (stereo not given in full)	6.40	5.84	
